# From publication PMC3052282 (Journal of biomolecular screening, 2010)
# “Also recorded” adds a separate entry of the source.
# Columns and labels:
# DnaK-DnaJ [1] = biological target: T1, DnaK-DnaJ (Escherichia coli, UniProt P0A6Y8); assay: High throughput ATPase assay of DnaK-DnaJ; format: biochemical; conditions: for inhibition of DnaK-DnaJ ATPase activity upon re-testing: repurchased (fresh) samples
# [2] = biological target: DnaK binding to luciferase (Escherichia coli, UniProt P0A6Y8); assay: ELISA of DnaK binding to the model substrate firefly luciferase; conditions: 0.05 μM DnaK + 1 mM ATP
# DnaK-DnaJ [3] = biological target: T1, DnaK-DnaJ; assay: DnaJ-mediated stimulation of ATP turnover by DnaK; format: biochemical; conditions: DnaK 0.6 μM
# In short: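 E. coli DnaK (purified) at 0.6 µM with DnaJ titrated, in 100 mM Tris-HCl, 20 mM KCl, 6 mM MgCl2, 0.01% Triton X-100, pH 7.4. Reaction started with 7 mM ATP stock and run 3 h at 37 °C. Quinaldine red–molybdate reagent added for 2 min, quenched with sodium citrate, then 15 min at 37 °C. Absorbance read at 530 nm; triplicates.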
# DnaK = DnaK (Escherichia coli, UniProt P0A6Y8); assay: Intrinsic ATPase activity of DnaK; format: biochemical; conditions: without DnaJ stimulation
# [4] = biological target: firefly luciferase [luciferase: P08659]; assay: ELISA
# firefly luciferase [luciferase: P08659], sequence (P08659 whole entry): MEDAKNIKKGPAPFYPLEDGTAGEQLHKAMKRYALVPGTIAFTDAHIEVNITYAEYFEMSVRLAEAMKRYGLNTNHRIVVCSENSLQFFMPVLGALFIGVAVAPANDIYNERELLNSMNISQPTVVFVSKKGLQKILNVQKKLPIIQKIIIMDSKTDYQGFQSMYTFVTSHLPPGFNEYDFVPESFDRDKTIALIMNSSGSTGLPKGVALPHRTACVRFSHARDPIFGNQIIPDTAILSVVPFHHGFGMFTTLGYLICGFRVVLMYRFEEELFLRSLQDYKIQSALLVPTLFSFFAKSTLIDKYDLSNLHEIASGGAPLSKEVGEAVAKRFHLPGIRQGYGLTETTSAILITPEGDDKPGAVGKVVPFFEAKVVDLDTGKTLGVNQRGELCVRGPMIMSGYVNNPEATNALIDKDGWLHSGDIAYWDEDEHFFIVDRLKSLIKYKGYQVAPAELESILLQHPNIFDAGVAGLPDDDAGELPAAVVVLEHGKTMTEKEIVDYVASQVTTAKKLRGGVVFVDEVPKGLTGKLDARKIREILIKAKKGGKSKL
# T1 sequence (P0A6Y8 whole entry): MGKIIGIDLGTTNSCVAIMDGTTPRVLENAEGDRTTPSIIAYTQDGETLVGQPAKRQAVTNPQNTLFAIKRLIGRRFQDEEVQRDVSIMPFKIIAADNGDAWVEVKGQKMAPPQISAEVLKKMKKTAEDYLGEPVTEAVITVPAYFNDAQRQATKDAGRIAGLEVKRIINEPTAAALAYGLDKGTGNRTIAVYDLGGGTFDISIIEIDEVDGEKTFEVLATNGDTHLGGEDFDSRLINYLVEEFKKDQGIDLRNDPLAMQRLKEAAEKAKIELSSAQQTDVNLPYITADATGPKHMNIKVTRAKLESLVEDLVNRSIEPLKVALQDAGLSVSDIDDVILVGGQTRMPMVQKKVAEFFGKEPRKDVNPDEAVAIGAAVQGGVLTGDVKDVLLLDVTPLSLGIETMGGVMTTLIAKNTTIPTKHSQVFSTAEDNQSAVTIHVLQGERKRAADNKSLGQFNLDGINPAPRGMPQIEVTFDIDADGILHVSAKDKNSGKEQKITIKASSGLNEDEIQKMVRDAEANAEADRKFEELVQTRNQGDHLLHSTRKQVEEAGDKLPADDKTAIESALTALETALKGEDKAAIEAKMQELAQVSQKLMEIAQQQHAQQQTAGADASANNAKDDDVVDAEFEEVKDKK
# DnaK binding to luciferase, sequence (P0A6Y8 whole entry): as above
# Escherichia coli heat shock protein 70 (Hsp70/DnaK), sequence (P0A6Y8 whole entry): as above
# DnaK, sequence (P0A6Y8 whole entry): as above
Molecule,inhibition of DnaK-DnaJ ATPase activity upon re-testing (DnaK-DnaJ [1]),IC50 (DnaK-DnaJ [1]) [µM],also measured
"O=C(O)c1cccc2c1NC(c1ccc([N+](=O)[O-])cc1)C1CC=CC21 (stereo not drawn) [1a, 4-(4-nitrophenyl)-3a,4,5,9b-tetrahydro-3H-cyclopenta[c]quinoline-6-carboxylic acid]",none of these compounds were inhibitors,–,–
"O=C(O)c1ccc2c(c1)C1C=CCC1C(c1ccc(Cl)cc1)N2 (stereo not drawn) [1b, 4-(4-chlorophenyl)-3a,4,5,9b-tetrahydro-3H-cyclopenta[c]quinoline-8-carboxylic acid]",none of these compounds were inhibitors,–,–
"O=C(O)c1ccc2c(c1)C1C=CCC1C(c1cccc(C(F)(F)F)c1)N2 (stereo not drawn) [1c, 4-(3-(trifluoromethyl)phenyl)-3a,4,5,9b-tetrahydro-3H-cyclopenta[c]quinoline-8-carboxylic acid]",none of these compounds were inhibitors,–,–
"CCc1ccc(C2Nc3ccc(C(=O)O)cc3C3C=CCC32)cc1 (stereo not drawn) [1d, 4-(4-ethylphenyl)-3a,4,5,9b-tetrahydro-3H-cyclopenta[c]quinoline-8-carboxylic acid]",none of these compounds were inhibitors,–,–
"CCOC(=O)c1c(N)n(-c2ccccc2)c2nc3ccccc3nc12 [2a, ethyl 2-amino-1-phenyl-1H-pyrrolo[2,3-b]quinoxaline-3-carboxylate]",–,> 500,–
"CCCCCCn1c(N)c(C(=O)OCC)c2nc3ccccc3nc21 [2b, ethyl 2-amino-1-hexyl-1H-pyrrolo[2,3-b]quinoxaline-3-carboxylate]",–,> 500,–
"Cc1cc(C(F)(F)F)c(C#N)c(SCC(=O)c2ccccc2)n1 [3a, 6-methyl-2-((2-oxo-2-phenylethyl)thio)-4-(trifluoromethyl)nicotinonitrile]",–,> 500,–
"CCOC(=O)c1c(N)sc2c1CCN(C(C)=O)C2 [3b, ethyl 6-acetyl-2-amino-4,5,6,7-tetrahydrothieno[2,3-c]pyridine-3-carboxylate]",–,> 500,–
"COc1cc(C(=O)NS(=O)(=O)c2ccccc2C)ccc1Cc1cn(C)c2ccc(NC(=O)OC3CCCC3)cc12 [3c, cyclopentyl (3-(2-methoxy-4-((o-tolylsulfonyl)carbamoyl)benzyl)-1-methyl-1H-indol-5-yl) carbamate]",–,37 ± 1,effect on apparent affinity of DnaK for luciferase [2]: significantly improved the apparent affinity; also recorded: significantly enhanced this interaction; K0.5 of DnaJ (DnaK-DnaJ [3]; in presence of 25 μM compound): 0.18 ± 0.01 µM; K0.5 of DnaJ (DnaK-DnaJ [3]; in presence of 50 μM compound): 0.96 ± 0.16 µM; K0.5 of DnaJ (DnaK-DnaJ [3]; in presence of 100 μM compound): greater than 2 μM; effect on the intrinsic ATPase activity of DnaK (DnaK): little effect on the intrinsic ATPase activity
Escherichia coli heat shock protein 70 (Hsp70/DnaK) (from UniProt P0A6Y8 1-638) (natural protein),–,–,Kd [4]: 0.26 µM
